Source: ChEMBL document CHEMBL1150273, “Aza-peptidyl Michael acceptors. A new class of potent and selective inhibitors of asparaginyl endopeptidases (legumains) from evolutionarily diverse pathogens” (J Med Chem, 2008)
One block for each molecule: values may come before it. Activity calls are given as the source filed them. The calls are words filed in the database; no cut-off is given here.

Tests used:
[1] = Inhibition of Trichomonas vaginalis G3 AE1 expressed in Pichia pastoris after 20 mins
Outline: (§1)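 Recombinant AE zymogens expressed in Pichia pastoris; SmAE and TvAE1 autoactivated in 0.5 M sodium acetate, 4 mM DTT, pH 4.5, 37 °C, 3 h to overnight; IrAE used without activation. Buffer 0.1 M citrate phosphate, 4 mM DTT, pH 6.8 (SmAE, TvAE1) or pH 5.5 (IrAE). Inhibitor 2.0–0.0002 µM final, 20 min preincubation at room temperature; 10 µM final Cbz-Ala-Ala-Asn-AMC, 20 min; IC50 from RFU/min vs concentration.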

[2] = Inhibition of Ixodes ricinus AE expressed in Pichia pastoris after 20 mins; outline: as §1
[3] = Stability assessed as half life in citrate phosphate buffer at pH 6.8 in presence of dithiothreitol; type: physicochemical; settings: citrate phosphate buffer with dithiothreitol
[4] = (§2) Inhibition of Schistosoma mansoni AE expressed in Pichia pastoris after 20 mins; outline: as §1
Caspase-3 (Homo sapiens) = molecular target: T1, Caspase-3 (Homo sapiens) (UniProt P42574); assay: Inhibition of caspase 3 assessed as ratio of pseudo-first-order inhibition rate constant to inhibitor concentration
T1 sequence (whole entry): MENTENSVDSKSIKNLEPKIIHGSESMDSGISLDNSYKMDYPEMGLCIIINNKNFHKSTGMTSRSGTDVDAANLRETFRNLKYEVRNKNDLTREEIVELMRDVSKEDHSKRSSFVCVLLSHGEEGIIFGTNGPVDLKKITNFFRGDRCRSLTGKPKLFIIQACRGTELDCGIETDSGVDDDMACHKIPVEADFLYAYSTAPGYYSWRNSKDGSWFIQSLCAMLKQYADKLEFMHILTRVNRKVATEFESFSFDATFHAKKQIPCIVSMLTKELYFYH
Outline: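 Caspase-3 (1 nM final) preactivated 10 min at 37 °C in 40 mM Pipes, 200 mM NaCl, 0.2% CHAPS, 20% sucrose mixed 1:1 with 20 mM DTT, pH 7.2; enzyme added to inhibitor plus Ac-Asp-Glu-Val-Asp-AMC; progress curves 20 min at 37 °C (ex 360, em 465 nm); duplicates; rates corrected for substrate (KM 9.7 µM).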

Caspase-6 (Homo sapiens) = molecular target: T2, Caspase-6 (Homo sapiens) (UniProt P55212); assay: Inhibition of caspase 6 assessed as ratio of pseudo-first-order inhibition rate constant to inhibitor concentration
T2 sequence (whole entry): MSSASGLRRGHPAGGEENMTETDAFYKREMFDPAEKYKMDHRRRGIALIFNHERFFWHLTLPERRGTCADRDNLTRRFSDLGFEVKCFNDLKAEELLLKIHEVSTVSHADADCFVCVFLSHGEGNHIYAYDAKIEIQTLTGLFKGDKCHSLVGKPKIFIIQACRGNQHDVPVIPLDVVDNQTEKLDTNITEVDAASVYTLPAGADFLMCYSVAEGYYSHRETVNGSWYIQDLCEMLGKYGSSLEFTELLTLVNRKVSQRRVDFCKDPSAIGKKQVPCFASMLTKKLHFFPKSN
Outline: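 Caspase-6 at 5 nM final, assayed in the same Pipes/NaCl/CHAPS/sucrose/DTT buffer, pH 7.2, 37 °C with Ac-Asp-Glu-Val-Asp-AMC by the progress curve method; inhibitor stocks 5 × 10^-3 to 2.42 × 10^-6 M in DMSO; rates corrected for substrate using KM 236.35 µM.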

Caspase-8 (Homo sapiens) = Caspase-8 (Homo sapiens) (UniProt Q14790); assay: Inhibition of caspase 8 assessed as ratio of pseudo-first-order inhibition rate constant to inhibitor concentration
Outline: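 Caspase-8 at 50 nM final, assayed in the same Pipes/NaCl/CHAPS/sucrose/DTT buffer, pH 7.2, 37 °C with Ac-Asp-Glu-Val-Asp-AMC by the progress curve method; inhibitor stocks 5 × 10^-3 to 2.42 × 10^-6 M in DMSO; rates corrected for substrate using KM 6.79 µM.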

[5] = molecular target: T3, Calpain-1 catalytic subunit (Homo sapiens) (UniProt P07384); assay: Inhibition of calpain 1 assessed as ratio of pseudo-first-order inhibition rate constant to inhibitor concentration
T3 sequence (whole entry): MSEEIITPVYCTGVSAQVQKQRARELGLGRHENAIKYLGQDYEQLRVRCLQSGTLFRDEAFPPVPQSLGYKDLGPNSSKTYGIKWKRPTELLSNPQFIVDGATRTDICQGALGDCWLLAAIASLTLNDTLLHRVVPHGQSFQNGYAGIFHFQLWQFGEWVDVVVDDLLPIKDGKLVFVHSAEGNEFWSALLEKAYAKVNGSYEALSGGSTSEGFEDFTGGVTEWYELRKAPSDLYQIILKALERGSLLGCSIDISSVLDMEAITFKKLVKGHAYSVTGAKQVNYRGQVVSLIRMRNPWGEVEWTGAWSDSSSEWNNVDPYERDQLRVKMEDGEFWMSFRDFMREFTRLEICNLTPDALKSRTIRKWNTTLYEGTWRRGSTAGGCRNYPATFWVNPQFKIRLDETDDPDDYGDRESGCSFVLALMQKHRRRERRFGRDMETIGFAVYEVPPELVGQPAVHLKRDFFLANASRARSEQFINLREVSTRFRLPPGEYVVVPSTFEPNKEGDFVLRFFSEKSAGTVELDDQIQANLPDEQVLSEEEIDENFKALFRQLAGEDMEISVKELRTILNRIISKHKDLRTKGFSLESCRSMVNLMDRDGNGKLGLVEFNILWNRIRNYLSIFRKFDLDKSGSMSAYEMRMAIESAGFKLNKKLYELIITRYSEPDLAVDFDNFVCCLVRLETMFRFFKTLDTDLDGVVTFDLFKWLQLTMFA

Papain (Carica papaya) = molecular target: T4, Papain (Carica papaya) (UniProt P00784); assay: Inhibition of papain assessed as ratio of pseudo-first-order inhibition rate constant to inhibitor concentration
T4 sequence (whole entry): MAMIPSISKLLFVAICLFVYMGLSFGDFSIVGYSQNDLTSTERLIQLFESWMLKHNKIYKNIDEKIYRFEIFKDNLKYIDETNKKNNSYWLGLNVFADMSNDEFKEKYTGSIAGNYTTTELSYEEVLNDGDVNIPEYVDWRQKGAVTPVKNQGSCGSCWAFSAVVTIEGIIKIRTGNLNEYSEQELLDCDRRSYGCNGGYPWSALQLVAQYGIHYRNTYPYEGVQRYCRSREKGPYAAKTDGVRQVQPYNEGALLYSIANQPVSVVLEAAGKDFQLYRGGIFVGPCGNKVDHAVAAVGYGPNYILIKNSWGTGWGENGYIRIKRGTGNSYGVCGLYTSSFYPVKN
Outline: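 Papain, about 0.29 mg/mL, incubated with inhibitor in 50 mM Hepes, 2.5 mM DTT, 2.5 mM EDTA, pH 7.5; aliquots taken over time into 53.7 µM Cbz-Phe-Arg-pNA; p-nitroanilide release read at 405 nm at room temperature; pseudo-first-order inactivation kinetics.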

[6] = molecular target: Cathepsin B (Homo sapiens) (UniProt P07858); assay: Inhibition of cathepsin B assessed as ratio of pseudo-first-order inhibition rate constant to inhibitor concentration
[7] = molecular target: Lys-gingipain HG66 (Porphyromonas gingivalis) (UniProt P72197); assay: Inhibition of Porphyromonas gingivalis gingipain K assessed as ratio of pseudo-first-order inhibition rate constant to inhibitor concentration
Outline: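 Gingipain K diluted to 4.61 nM in 0.2 M Tris-HCl, 0.1 M NaCl, 5 mM CaCl2, 2 mM DTT, pH 8.0 and incubated with inhibitor (DMSO) at room temperature; aliquots taken at intervals into buffer with Suc-Ala-Phe-Lys-AMC; fluorescence at 465 nm; pseudo-first-order kinetics.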

[8] = molecular target: T5, Clostripain (Clostridium histolyticum) (UniProt P09870); assay: Inhibition of sClostridium histolyticum clostripain assessed as ratio of pseudo-first-order inhibition rate constant to inhibitor concentration; settings: Hathewaya histolytica
T5 sequence (whole entry): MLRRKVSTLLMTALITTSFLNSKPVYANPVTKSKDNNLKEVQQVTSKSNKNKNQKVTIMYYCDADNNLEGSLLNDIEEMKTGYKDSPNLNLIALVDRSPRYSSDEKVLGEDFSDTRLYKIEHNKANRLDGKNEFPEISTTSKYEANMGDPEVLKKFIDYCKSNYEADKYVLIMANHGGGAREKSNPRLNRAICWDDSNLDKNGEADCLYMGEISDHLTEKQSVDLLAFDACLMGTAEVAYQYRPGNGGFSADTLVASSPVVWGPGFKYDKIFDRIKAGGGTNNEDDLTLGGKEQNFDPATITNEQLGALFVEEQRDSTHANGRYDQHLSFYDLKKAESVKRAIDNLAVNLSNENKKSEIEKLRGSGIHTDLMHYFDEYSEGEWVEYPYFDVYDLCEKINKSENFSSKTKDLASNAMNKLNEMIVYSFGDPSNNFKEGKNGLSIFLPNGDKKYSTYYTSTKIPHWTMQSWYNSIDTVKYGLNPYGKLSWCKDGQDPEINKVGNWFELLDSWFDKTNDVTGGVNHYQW
Outline: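 Clostripain activated in 8 mM DTT, then incubated with inhibitor (DMSO) in 20 mM Tris-HCl, 10 mM CaCl2, 0.005% Brij 35, 2 mM DTT, pH 7.6; aliquots taken at intervals into buffer with Cbz-Phe-Arg-AMC; fluorescence at 465 nm; pseudo-first-order kinetics.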

Schistosoma mansoni [9] = assay: as §2; outline: as §1
Legumain (Homo sapiens) = molecular target: T6, Legumain (Homo sapiens) (UniProt Q99538); assay: Inhibition of human AE assessed as ratio of pseudo-first-order inhibition rate constant to inhibitor concentration
T6 sequence (whole entry): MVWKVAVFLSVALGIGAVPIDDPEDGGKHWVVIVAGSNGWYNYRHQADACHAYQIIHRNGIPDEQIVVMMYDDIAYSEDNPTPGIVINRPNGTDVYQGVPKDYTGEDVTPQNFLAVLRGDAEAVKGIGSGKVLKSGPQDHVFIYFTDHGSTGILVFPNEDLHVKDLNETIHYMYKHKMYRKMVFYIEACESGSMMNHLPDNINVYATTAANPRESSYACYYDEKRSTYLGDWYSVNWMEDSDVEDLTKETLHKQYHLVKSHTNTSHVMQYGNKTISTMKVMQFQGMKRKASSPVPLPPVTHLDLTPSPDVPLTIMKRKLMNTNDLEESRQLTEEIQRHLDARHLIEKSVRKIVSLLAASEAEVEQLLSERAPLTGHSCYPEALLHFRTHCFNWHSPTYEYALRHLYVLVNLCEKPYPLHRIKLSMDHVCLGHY
Outline: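 Human AE; inhibitor and substrate incubated at 25 °C in 20 mM citric acid, 60 mM Na2HPO4, 1 mM EDTA, 0.1% CHAPS, pH 5.8 before enzyme addition.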

Schistosoma mansoni [10] = assay: Inhibition of Schistosoma mansoni AE assessed as ratio of pseudo-first-order inhibition rate constant to inhibitor concentration
Outline: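 Autoactivated recombinant SmAE added to six inhibitor concentrations (0–1 µM final) in 0.1 M citrate phosphate, 2 mM DTT, pH 6.8 with 20 µM Cbz-Ala-Ala-Asn-AMC; progress followed every 2 s for 30 min at 25 °C (ex 355, em 460 nm); kobs/[I] by nonlinear regression, corrected for substrate by factor 1.33.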

Sus scrofa = organism: Sus scrofa; assay: Inhibition of pig AE assessed as ratio of pseudo-first-order inhibition rate constant to inhibitor concentration
Outline: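 Pig AE in 39.5 mM citric acid, 121 mM Na2HPO4, 1 mM EDTA, 0.1% CHAPS, 0.015% Brij, 1 mM DTT.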

SMILES: C/C=C/C=C/C(=O)N(CC(N)=O)NC(=O)[C@H](C)NC(=O)[C@H](C)NC(=O)OCc1ccccc1
- IC50 [1]: 8000 nM
- Activity (Schistosoma mansoni [9]): inactive

SMILES: Cc1ccc(C)c(C(=O)OCC(=O)[C@H](CC(N)=O)NC(=O)OCc2ccccc2)c1
- Ratio (Legumain (Homo sapiens)): 109000 M⁻¹ s⁻¹

SMILES: CCN(CC)C(=O)/C=C/C(=O)N(CC(N)=O)NC(=O)[C@H](C)NC(=O)[C@H](C)NC(=O)OCc1ccccc1
- IC50 [1]: 2000 nM
- IC50 [2]: 2700 nM
- Activity (Schistosoma mansoni [9]): inactive
- Ratio (Schistosoma mansoni [10]): 17400 M⁻¹ s⁻¹

SMILES: C[C@H](NC(=O)OCc1ccccc1)C(=O)N[C@@H](C)C(=O)NN(CC(N)=O)C(=O)CCl
- Ratio (Sus scrofa): 139000 M⁻¹ s⁻¹

More lines, main results first:

- IC50 [1]: 5 nM
- half-life [3]: 2.5 min
SMILES: C[C@H](NC(=O)OCc1ccccc1)C(=O)N[C@@H](C)C(=O)NN(CC(N)=O)C(=O)/C=C/C(=O)OCc1ccccc1
- IC50 [2]: < 1 nM

- IC50 [1]: 50 nM
- Activity (Caspase-3 (Homo sapiens)): inactive
- Activity (Caspase-6 (Homo sapiens)): inactive
- Activity (Caspase-8 (Homo sapiens)): inactive
- Activity [5]: inactive
- Activity (Papain (Carica papaya)): inactive
- Activity [6]: inactive
- Ratio [7]: 1 M⁻¹ s⁻¹
- Activity [8]: inactive
SMILES: C[C@H](NC(=O)OCc1ccccc1)C(=O)N[C@@H](C)C(=O)NN(CC(N)=O)C(=O)/C=C/C(=O)N1CCc2ccccc21
- IC50 [2]: 18 nM
- IC50 [4]: 70 nM

- IC50 [1]: ≥ 10000 nM
SMILES: C[C@H](NC(=O)OCc1ccccc1)C(=O)N[C@@H](C)C(=O)NN(CC(N)=O)C(=O)/C=C/C(=O)c1ccccc1
- IC50 [2]: > 20000 nM
- Activity (Schistosoma mansoni [9]): inactive
